Test results reported in ChEMBL document CHEMBL4368930, “Synthesis and anti-HSV activity of tricyclic penciclovir and hydroxybutylguanine derivatives” (Bioorg Med Chem, 2019).

How the values were obtained:
TERT-RPE1 = experiment: Cytostatic activity against human hTERT-RPE1 cells; assay type: ADME, cell-based; details: RPE-1
Summary of the method: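 Cell proliferation was measured against the number of cells in untreated controls.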

Human alphaherpesvirus 1 [1] = experiment: Antiviral activity against herpes simplex virus 1 KOS infected in HEL cells assessed as reduction in virus-induced cytopathogenicity by microscopic analysis; assay type: functional, organism-based; details: Human alphaherpesvirus 1, strain KOS
Human alphaherpesvirus 2 = experiment: Antiviral activity against herpes simplex virus 2 G infected in HEL cells assessed as reduction in virus-induced cytopathogenicity by microscopic analysis; assay type: functional, organism-based; details: Human alphaherpesvirus 2, G
Summary of the method: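 Confluent cell monolayers were inoculated with 100 CCID50 of virus or 20 PFU. After a 1–2 h adsorption, residual virus was removed and cultures were incubated with the test compounds at 200, 40, 8, 1.6 and 0.32 μM. Cytopathicity was scored once it was complete in untreated infected controls.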

Human alphaherpesvirus 1 [2] = experiment: Antiviral activity against thymidine kinase deficient and aciclovir resistant herpes simplex virus 1 KOS infected in HEL cells assessed as reduction in virus-induced cytopathogenicity by microscopic analysis; assay type: functional, organism-based; details: Human alphaherpesvirus 1, strain KOS
[3] = Cytotoxicity against HEL cells assessed as effect on cell morphology at 0.32 to 200 uM by microscopic analysis; assay type: cell-based; details: human
Human alphaherpesvirus 3 [4] = experiment: Antiviral activity against Varicella-zoster virus Oka harboring thymidine kinase infected in HEL cells assessed as reduction in virus plaque formation; assay type: functional, organism-based; details: Human alphaherpesvirus 3, Oka
Human alphaherpesvirus 3 [5] = experiment: Antiviral activity against thymidine kinase deficient Varicella-zoster virus 07-1 infected in HEL cells assessed as reduction in virus plaque formation; assay type: functional, organism-based; details: Human alphaherpesvirus 3, 07-1, HEL
Human betaherpesvirus 5 [6] = experiment: Antiviral activity against Human cytomegalovirus AD169 assessed as reduction in virus-induced cytopathogenicity by microscopic analysis; assay type: functional, organism-based; details: Human betaherpesvirus 5, strain AD169
Human betaherpesvirus 5 [7] = experiment: Antiviral activity against Human cytomegalovirus Davis assessed as reduction in virus-induced cytopathogenicity by microscopic analysis; assay type: functional, organism-based; details: Human betaherpesvirus 5, Davis
CAPAN-1 = experiment: Cytostatic activity against human Capan1 cells; assay type: ADME, cell-based
[8] = Cytostatic activity against human HAP1 cells; assay type: ADME, cell-based
NCI-H460 = experiment: Cytostatic activity against human NCI-H460 cells; assay type: ADME, cell-based
[9] = Cytostatic activity against human DND41 cells; assay type: ADME, cell-based
HL-60 = experiment: Cytostatic activity against human HL60 cells; assay type: ADME, cell-based
K562 = experiment: Cytostatic activity against human K562 cells; assay type: ADME, cell-based
Z-138 = experiment: Cytostatic activity against human Z138 cells; assay type: ADME, cell-based

Row | Structure (SMILES) | IC50 (TERT-RPE1) [µM] | EC50 (Human alphaherpesvirus 1 [1]) [µM] | EC50 (Human alphaherpesvirus 2) [µM] | EC50 (Human alphaherpesvirus 1 [2]) [µM] | MCC at up to 200 µM [3] [µM] | EC50 (Human alphaherpesvirus 3 [4]) [µM] | EC50 (Human alphaherpesvirus 3 [5]) [µM] | EC50 (Human betaherpesvirus 5 [6]) [µM] | EC50 (Human betaherpesvirus 5 [7]) [µM] | IC50 (CAPAN-1) [µM] | IC50 [8] [µM] | IC50 (NCI-H460) [µM] | IC50 [9] [µM] | IC50 (HL-60) [µM] | IC50 (K562) [µM] | IC50 (Z-138) [µM]
1 | CN[C@@H]1C[C@H]2O[C@@](C)([C@@H]1OC)n1c3ccccc3c3c4c(c5c6ccccc6n2c5c31)C(=O)NC4 [STAUROSPORINE] | 0.25 | – | – | – | – | – | – | – | – | – | – | – | – | – | – | –
2 | Nc1nc2c(ncn2CCCCO)c(=O)[nH]1 | > 100 | 1.5 | 2.1 | 10 | > 100 | 76.5 | > 100 | > 100 | > 100 | 72.7 | > 100 | > 100 | > 100 | > 100 | > 100 | > 100
3 | O=c1c2ncn(CCC(CO)CO)c2nc2[nH]c(-c3ccc(C(F)(F)F)cc3)cn12 | 51.5 | 20 | 31.7 | > 100 | ≥ 100 | 49.5 | 100 | 63.1 | 76.5 | 17.2 | 37.8 | 12.5 | 56.5 | 55.3 | > 100 | 76.1
4 | O=c1c2ncn(CCC(CO)CO)c2nc2[nH]c(-c3ccc(Cl)cc3)cn12 | > 100 | > 100 | > 100 | > 100 | > 100 | > 100 | > 100 | > 100 | > 100 | 84.8 | > 100 | > 100 | > 100 | > 100 | > 100 | > 100
5 | O=c1c2ncn(CCCCO)c2nc2[nH]c(-c3ccccc3)cn12 | > 100 | > 100 | > 100 | > 100 | > 100 | – | – | – | – | 69.1 | > 100 | > 100 | > 100 | > 100 | > 100 | > 100
6 | O=c1[nH]c(=O)n([C@H]2C[C@H](O)[C@@H](CO)O2)cc1/C=C/Br [BRIVUDINE] | – | – | > 250 | 14 | > 250 | 0.037 | 7.9 | – | – | – | – | – | – | – | – | –
7 | Cc1ccc(-c2cn3c(=O)c4ncn(CCC(CO)CO)c4nc3[nH]2)cc1 | > 100 | > 100 | > 100 | > 100 | > 100 | 63.1 | > 100 | > 100 | > 100 | > 100 | > 100 | > 100 | > 100 | > 100 | > 100 | > 100
8 | O=c1c2ncn(CCCCO)c2nc2[nH]c(-c3ccc(Cl)cc3)cn12 | > 100 | > 100 | > 100 | > 100 | > 100 | – | – | – | – | 64.4 | > 100 | > 100 | > 100 | > 100 | > 100 | > 100
9 | Cc1ccc(-c2cn3c(=O)c4ncn(CCCCO)c4nc3[nH]2)cc1 | > 100 | > 100 | > 100 | > 100 | > 100 | – | – | – | – | 78.9 | > 100 | > 100 | > 100 | > 100 | > 100 | > 100
10 | O=c1c2ncn(CCCCO)c2nc2[nH]c(-c3ccc(F)cc3)cn12 | > 100 | > 100 | > 100 | > 100 | > 100 | – | – | – | – | 56.1 | > 100 | 55.5 | > 100 | > 100 | > 100 | > 100
11 | Nc1nc2c(ncn2COCCO)c(=O)[nH]1 [ACYCLOVIR] | – | 0.9 | 0.9 | 100 | > 250 | – | – | – | – | – | – | – | – | – | – | –
12 | O=c1c2ncn(CCCCO)c2nc2[nH]c(-c3ccc(C(F)(F)F)cc3)cn12 | > 100 | > 100 | > 100 | > 100 | > 100 | – | – | – | – | 36.1 | 63.8 | 52.5 | > 100 | > 100 | > 100 | > 100
13 | O=c1c2ncn(CCCCO)c2nc2[nH]c(-c3ccc4c(c3)OCO4)cn12 | > 100 | > 100 | > 100 | > 100 | > 100 | – | – | – | – | 92.8 | > 100 | > 100 | > 100 | > 100 | > 100 | > 100
14 | COc1cc([C@@H]2c3cc4c(cc3[C@@H](O[C@@H]3O[C@@H]5CO[C@@H](C)O[C@H]5[C@H](O)[C@H]3O)[C@H]3COC(=O)[C@H]23)OCO4)cc(OC)c1O [ETOPOSIDE] | 0.23 | – | – | – | – | – | – | – | – | 0.15 | 0.04 | 1.35 | 0.06 | 0.03 | 0.54 | 1.06
15 | CC(=O)O[C@@]12CO[C@@H]1C[C@H](O)[C@@]1(C)C(=O)[C@H](O)C3=C(C)[C@@H](OC(=O)[C@H](O)[C@@H](NC(=O)OC(C)(C)C)c4ccccc4)C[C@@](O)([C@@H](OC(=O)c4ccccc4)[C@H]21)C3(C)C [DOCETAXEL ANHYDROUS] | 25 | – | – | – | – | – | – | – | – | 0.95 | 1.19 | 0.89 | 1.63 | 0.00194 | 0.003 | 0.003
16 | Nc1ccn(C[C@@H](CO)OCP(=O)(O)O)c(=O)n1 [CIDOFOVIR] | – | – | – | 5 | > 250 | – | – | 0.72 | – | – | – | – | – | – | – | –
17 | COc1ccc(-c2cn3c(=O)c4ncn(CCCCO)c4nc3[nH]2)cc1 | > 100 | > 100 | > 100 | > 100 | > 100 | – | – | – | – | 98.9 | > 100 | > 100 | > 100 | > 100 | > 100 | > 100
18 | O=c1c2ncn(CCCCO)c2nc2[nH]c(-c3cccs3)cn12 | > 100 | > 100 | > 100 | > 100 | > 100 | – | – | – | – | > 100 | > 100 | > 100 | > 100 | > 100 | > 100 | > 100
19 | Nc1nc2c(ncn2COC(CO)CO)c(=O)[nH]1 [GANCICLOVIR] | – | – | 0.4 | – | > 250 | – | – | – | – | – | – | – | – | – | – | –
